By half-life is commonly meant how long it takes for the measured level to halve. By inhibition is commonly meant the share of the control response that was lost under treatment.

In ChEMBL document CHEMBL5230175, “The war on hTG2: warhead optimization in small molecule human tissue transglutaminase inhibitors” (RSC Med Chem, 2023) one finds half-life, K and inhibition data, which are given here for 2 molecules.

A short description of series [1]: Metabolic stability in human whole blood assessed as half-life at 1 to 5 uM measured upto 120 mins by LC-MS/MS analysis. In kind it is ADME, tissue-based. Conditions: dose 1-5 µM. Put shortly: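 Pooled human whole blood (K3-EDTA) was spiked to 1 or 5 μM compound. Aliquots taken at 0, 15, 30, 60 and 120 min were quenched in acetonitrile with 0.1% formic acid and internal standard, then analysed by LC-MS/MS. Percent parent remaining is the peak-area ratio versus T = 0; half-life comes from an exponential decay fit.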

Series [2] deals with T1, Protein-glutamine gamma-glutamyltransferase K (Homo sapiens) (UniProt P22735).
T1 sequence (whole entry): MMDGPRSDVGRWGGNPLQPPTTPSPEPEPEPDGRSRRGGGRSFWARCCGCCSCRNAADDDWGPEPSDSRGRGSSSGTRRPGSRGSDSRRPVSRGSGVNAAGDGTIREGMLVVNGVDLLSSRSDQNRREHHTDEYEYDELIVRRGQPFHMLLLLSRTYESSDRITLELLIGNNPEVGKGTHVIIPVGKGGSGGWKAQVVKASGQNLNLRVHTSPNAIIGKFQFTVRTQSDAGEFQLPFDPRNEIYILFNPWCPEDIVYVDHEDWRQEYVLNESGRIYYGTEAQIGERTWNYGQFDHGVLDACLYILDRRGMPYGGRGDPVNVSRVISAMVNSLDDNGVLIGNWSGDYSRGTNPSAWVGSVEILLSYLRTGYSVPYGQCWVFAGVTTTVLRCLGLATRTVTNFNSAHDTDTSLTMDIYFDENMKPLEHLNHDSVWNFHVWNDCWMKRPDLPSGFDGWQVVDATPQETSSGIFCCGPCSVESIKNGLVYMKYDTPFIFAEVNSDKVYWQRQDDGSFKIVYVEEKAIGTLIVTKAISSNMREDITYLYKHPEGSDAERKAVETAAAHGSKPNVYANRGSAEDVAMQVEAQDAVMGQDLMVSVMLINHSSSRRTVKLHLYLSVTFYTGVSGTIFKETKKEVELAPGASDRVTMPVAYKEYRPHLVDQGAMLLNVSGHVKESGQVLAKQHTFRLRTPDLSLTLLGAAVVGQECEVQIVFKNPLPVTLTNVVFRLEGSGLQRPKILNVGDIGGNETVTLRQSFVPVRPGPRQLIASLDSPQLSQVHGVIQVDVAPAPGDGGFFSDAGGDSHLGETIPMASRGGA
Nature of the series: Irreversible inhibition of human TG1 using Cbz-Glu-(gamma-p-nitrophenylester)Gly (AL5) as substrate assessed as substrate hydrolysis by measuring observed binding constant incubated for 100 mins by colorimetric assay.

Series [3] in a line: GSH reactivity in aqueous buffer assessed as GSH adduct formation by measuring corrected intrinsic second order rate constant (K2 corrected) by HPLC analysis. The format is physicochemical. Put shortly:
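GSH stock diluted to final 15 mM in aqueous buffer (pH 8.0 used, 7.4 too slow), reaction started with inhibitor at final 0.5 mM, 2% v/v DMSO. Incubated at 22 °C and aliquots taken over at least 5–6 half-lives. HPLC with UV 214/254 nm tracked adduct growth and inhibitor loss, fitted mono-exponentially to give pseudo-first-order kobs. kobs was divided by [thiol] and then by the thiolate fraction (pKa 8.7) to give kcorr2. Run in duplicate.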

For series [4], the target named is T2, Coagulation factor XIII A chain (Homo sapiens) (UniProt P00488).
T2 sequence (whole entry): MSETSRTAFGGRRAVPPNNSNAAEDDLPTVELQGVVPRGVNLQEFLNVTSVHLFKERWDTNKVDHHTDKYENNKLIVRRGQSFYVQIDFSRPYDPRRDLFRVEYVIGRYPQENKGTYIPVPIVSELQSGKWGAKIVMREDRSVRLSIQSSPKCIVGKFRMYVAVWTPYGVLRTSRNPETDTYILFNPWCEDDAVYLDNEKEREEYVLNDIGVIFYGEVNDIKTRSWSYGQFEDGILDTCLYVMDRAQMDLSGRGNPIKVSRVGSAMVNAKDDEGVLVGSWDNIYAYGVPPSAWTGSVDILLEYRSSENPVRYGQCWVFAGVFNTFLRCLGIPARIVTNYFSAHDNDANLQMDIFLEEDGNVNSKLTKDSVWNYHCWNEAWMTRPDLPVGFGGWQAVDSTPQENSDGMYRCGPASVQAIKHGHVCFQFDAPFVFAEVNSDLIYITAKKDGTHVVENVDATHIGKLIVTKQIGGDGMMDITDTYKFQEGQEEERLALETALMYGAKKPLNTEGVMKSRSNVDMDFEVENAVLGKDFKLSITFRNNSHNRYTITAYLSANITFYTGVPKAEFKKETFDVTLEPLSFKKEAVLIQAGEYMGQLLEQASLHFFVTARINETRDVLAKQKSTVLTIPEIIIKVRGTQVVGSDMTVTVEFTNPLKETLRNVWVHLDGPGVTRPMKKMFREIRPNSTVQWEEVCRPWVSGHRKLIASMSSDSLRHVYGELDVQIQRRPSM
Kind of series: Irreversible inhibition of human factor XIIIa using peptidic FRET-quenched probe A101 as substrate assessed as observed binding constant by fluorescence based assay.

For series [5], the target named is T3, Protein-glutamine gamma-glutamyltransferase E (Homo sapiens) (UniProt Q08188).
T3 sequence (whole entry): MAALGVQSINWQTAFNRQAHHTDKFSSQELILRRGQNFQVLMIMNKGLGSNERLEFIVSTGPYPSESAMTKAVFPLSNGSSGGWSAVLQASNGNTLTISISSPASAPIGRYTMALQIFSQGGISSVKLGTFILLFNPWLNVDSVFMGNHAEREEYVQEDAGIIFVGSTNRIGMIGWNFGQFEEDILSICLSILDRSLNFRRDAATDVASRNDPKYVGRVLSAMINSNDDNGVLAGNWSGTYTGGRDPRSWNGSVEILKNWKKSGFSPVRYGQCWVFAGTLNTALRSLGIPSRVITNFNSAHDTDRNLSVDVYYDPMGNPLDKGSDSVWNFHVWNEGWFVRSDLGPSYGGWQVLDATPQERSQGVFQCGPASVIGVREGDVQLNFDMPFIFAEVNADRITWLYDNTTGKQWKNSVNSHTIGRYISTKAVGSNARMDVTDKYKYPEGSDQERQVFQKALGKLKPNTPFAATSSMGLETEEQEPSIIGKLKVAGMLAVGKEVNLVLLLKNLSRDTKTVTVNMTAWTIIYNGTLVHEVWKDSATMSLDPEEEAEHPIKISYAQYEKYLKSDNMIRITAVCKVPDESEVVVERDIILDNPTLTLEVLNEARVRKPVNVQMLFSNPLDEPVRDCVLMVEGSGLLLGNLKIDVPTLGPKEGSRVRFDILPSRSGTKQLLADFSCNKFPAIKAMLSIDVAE
Nature of the series: Reversible inhibition of activated human TG3 using peptidic FRET-quenched probe A101 as substrate by fluorescence based assay relative to control. The settings on record: concentration not given here.

Structures are written as SMILES.

For `O=C(CCl)NCC(=O)N1CCN(C(=O)C23CC4CC(CC(C4)C2)C3)CC1`, the half-life at up to 5 µM in series [1] is > 2 h. Moreover, the K in series [2] was 0.018 min⁻¹; in series [3] it was 1.48 10^-3/M/min; in series [4] it was 0.013 min⁻¹. The molecule further yielded an inhibition in series [5] of 41.5%.
Regarding `C=CC(=O)NCC(=O)N1CCN(C(=O)C23CC4CC(CC(C4)C2)C3)CC1`, the half-life at up to 5 µM in series [1] is > 2 h. Also, the K in series [2] was 0.023 min⁻¹; in series [3] it was 0.079 10^-3/M/min; in series [4] it was 0.051 min⁻¹. This molecule also gave an inhibition in series [5] of 59.1%.
